Values joined by “and” are separate entries in the source; they are usually repeats but may differ in a detail not shown here. Equal entries are not always repeated. Residues, ends and D or L forms follow the SMILES beside them. *: point of attachment. Cbz = O=C(OCc1ccccc1)*; NHOH = ON* Where only a bound is given, the exact number is not on record here.

Broadly, the IC50 is the concentration at which inhibition is half-maximal.

In experiment [1] the target is T1, Endothelin-converting enzyme 1 (Homo sapiens, UniProt P42892).
T1 sequence (P42892 whole entry): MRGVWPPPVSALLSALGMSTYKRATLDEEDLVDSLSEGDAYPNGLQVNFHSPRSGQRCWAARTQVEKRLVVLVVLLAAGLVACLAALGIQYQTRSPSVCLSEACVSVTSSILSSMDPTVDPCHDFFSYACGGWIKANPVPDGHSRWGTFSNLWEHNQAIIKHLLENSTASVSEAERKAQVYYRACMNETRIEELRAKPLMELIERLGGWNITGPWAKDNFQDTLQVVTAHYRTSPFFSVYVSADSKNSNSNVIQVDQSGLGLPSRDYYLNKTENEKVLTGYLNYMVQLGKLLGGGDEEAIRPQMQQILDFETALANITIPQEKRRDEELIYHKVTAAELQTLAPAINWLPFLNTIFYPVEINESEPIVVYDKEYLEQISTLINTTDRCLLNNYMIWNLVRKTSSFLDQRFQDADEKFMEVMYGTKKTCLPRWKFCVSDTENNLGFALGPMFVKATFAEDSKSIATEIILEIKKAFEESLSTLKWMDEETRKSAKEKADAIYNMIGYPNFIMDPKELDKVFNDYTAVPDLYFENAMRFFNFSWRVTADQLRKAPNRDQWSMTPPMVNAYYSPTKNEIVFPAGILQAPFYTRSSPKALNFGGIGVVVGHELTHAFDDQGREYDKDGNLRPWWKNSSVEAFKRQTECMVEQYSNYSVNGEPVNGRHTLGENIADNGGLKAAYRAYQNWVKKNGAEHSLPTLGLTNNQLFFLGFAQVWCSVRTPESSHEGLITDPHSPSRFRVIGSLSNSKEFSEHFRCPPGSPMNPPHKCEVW
Nature of the experiment: Inhibitory activity against human bronchiolar smooth muscle Endothelin-converting enzyme 1. The experiment is classed as tissue-based, Muscle tissue. In short, it runs like this: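 Enzyme purified from cultured human bronchiolar smooth muscle cell membranes (octyl glucoside solubilization, ion exchange, gel filtration). Preincubated 30 min at 37 °C with inhibitor (in DMSO), then 3 μM human big ET-1 (final) added. Run 4–5 h at 37 °C in 50 mM Na-MOPS pH 7.2, 150 mM NaCl, 30 μM CaCl2, amastatin, PMSF. Stopped with EDTA. ET-1 quantified by reverse-phase HPLC with fluorescence.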

Experiment [2] concerns the target T2, Neprilysin (Oryctolagus cuniculus, UniProt P08049).
T2 sequence (P08049 whole entry): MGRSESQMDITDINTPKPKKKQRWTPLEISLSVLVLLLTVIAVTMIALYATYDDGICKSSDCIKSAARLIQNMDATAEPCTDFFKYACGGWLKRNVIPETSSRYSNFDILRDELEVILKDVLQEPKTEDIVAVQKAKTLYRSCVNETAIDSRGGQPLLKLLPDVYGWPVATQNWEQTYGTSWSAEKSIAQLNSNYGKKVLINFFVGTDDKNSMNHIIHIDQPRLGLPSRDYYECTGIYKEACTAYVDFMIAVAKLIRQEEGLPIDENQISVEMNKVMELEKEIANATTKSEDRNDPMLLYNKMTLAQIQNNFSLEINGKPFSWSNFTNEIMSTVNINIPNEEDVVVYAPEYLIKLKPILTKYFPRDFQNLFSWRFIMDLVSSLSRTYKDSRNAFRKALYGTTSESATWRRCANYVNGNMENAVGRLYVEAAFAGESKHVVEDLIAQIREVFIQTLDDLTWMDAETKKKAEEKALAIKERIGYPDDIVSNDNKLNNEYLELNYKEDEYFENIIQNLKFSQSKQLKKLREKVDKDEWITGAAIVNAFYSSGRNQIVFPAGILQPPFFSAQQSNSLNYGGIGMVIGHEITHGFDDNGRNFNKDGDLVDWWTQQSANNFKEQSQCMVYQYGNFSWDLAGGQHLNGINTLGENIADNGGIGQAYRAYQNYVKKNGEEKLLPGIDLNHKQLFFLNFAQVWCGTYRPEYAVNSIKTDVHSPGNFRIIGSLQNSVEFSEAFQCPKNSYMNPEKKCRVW
Kind of experiment: Inhibitory activity against Leu-enkeph of Neutral endopeptidase. In short, it runs like this:
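Soluble rabbit kidney neutral endopeptidase preincubated 15 min with inhibitor. Tritiated [Leu]enkephalin as substrate. Reaction ran 10 min at 20 °C in 50 mM Tris-Cl pH 7.5.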

The target of experiment [3] is T2, Neprilysin. Nature of the experiment: Inhibitory activity against big ET-1 of Neutral endopeptidase. In short, it runs like this:
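Soluble rabbit kidney neutral endopeptidase, run under the same conditions as the ECE assay: 30 min inhibitor preincubation at 37 °C, 3 μM human big ET-1, 4–5 h at 37 °C, pH 7.2 Na-MOPS buffer with NaCl and CaCl2. ET-1 formed was measured by reverse-phase HPLC with fluorescence detection. IC50 by least-squares curve fit.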

In a further experiment the target is T3, Thermolysin (Bacillus thermoproteolyticus, UniProt P00800).
T3 sequence (P00800 whole entry): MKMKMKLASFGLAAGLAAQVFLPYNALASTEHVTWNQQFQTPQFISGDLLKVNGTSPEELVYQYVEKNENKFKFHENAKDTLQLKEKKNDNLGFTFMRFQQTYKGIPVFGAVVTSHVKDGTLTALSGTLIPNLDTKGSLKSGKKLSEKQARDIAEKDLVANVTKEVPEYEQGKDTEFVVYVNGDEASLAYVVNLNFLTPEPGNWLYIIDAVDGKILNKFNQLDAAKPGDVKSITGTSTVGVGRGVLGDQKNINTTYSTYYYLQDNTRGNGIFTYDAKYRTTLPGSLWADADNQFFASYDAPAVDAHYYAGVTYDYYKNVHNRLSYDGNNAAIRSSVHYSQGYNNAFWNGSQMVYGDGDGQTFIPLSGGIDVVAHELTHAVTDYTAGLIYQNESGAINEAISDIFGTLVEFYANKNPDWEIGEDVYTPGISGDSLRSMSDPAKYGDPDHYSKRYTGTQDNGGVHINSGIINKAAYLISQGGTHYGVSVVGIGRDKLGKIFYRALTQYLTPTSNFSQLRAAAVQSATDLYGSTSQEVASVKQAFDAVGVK
Nature of the experiment: Inhibitory activity against thermolysin with 0.5 uM [Leu5]-enkephalin (NEN). Put shortly:
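Thermolysin preincubated 15 min with inhibitor. Substrate 0.5 μM [3,5-3H-Tyr1][Leu]enkephalin. Reaction ran 10 min at 20 °C in 50 mM Tris-Cl pH 7.5.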

For the molecule `CC(C)C[C@H](C(=O)NO)C(=O)N[C@@H](C)C(=O)NCC(N)=O`, the IC50 in experiment [1] was found to be 11 nM; against Neprilysin [2], 2 nM; against Neprilysin [3], 40 nM; against Thermolysin, 175 nM.
In the case of `CC(C)CC(C(=O)NO)C(=O)NC(Cc1c[nH]c2ccccc12)C(=O)O` (stereo not given), the IC50 in experiment [1] was 0.25 nM; against Neprilysin [2], 0.03 nM; at Neprilysin [3] it was 0.07 nM; on Thermolysin, 5 nM.
As to `CC(C)CC(C(=O)NO)C(=O)NC(Cc1c[nH]c2ccccc12)C(N)=O` (stereo not given), the IC50 in experiment [1] was found to be 4.8 nM; at Neprilysin [2], 2 nM; at Neprilysin [3] it was 7 nM; on Thermolysin, 2 nM.
Consider `CC(C)C(CC(=O)NOCc1ccccc1)C(=O)NC(CC(N)=O)C(N)=O` (stereo not given), for which the IC50 in experiment [1] was more than 10000 nM.
On to `CC(C)C(C(=O)NO)C(=O)NC(CC(N)=O)C(=O)O` (stereo not given), for which the IC50 in experiment [1] is 3 nM; on Neprilysin [2], 1 nM; at Neprilysin [3], 20 nM.
As for `CC(C)C(C(=O)NO)C(=O)NC(Cc1c[nH]c2ccccc12)C(N)=O` (stereo not given), the IC50 in experiment [1] turned out to be 1.2 nM; against Neprilysin [2], 2 nM; against Neprilysin [3], 3 nM; against Thermolysin, 9 nM.
For the molecule `CC(C)C(CNO)C(=O)NC(Cc1c[nH]c2ccccc12)C(=O)O` (stereo not given), the IC50 in experiment [1] worked out at 500 nM; at Neprilysin [2], 950 nM; against Neprilysin [3], 1000 nM.
Regarding `CC(C)C(C(=O)NO)C(=O)NCCC(=O)O` (stereo not given), the IC50 in experiment [1] amounted to 0.01 nM; at Neprilysin [2], 2 nM; against Neprilysin [3] it was 1 nM; at Thermolysin, 1900 nM.
In experiment [1], `CC(C)C(CC(N)=O)C(=O)NCCC(=O)O` (stereo not given) gave an IC50 of 6500 nM.
In experiment [1], `O=C(O)CCNC(=O)CC(=O)NO` had an IC50 of 3000 nM.
`CC(C)C(C(=O)NO)C(=O)NC(Cc1c[nH]c2ccccc12)C(=O)O` (stereo not given): the IC50 in experiment [1] amounted to 0.2 nM; at Neprilysin [2], 0.4 nM; against Neprilysin [3] it was 0.03 nM; against Thermolysin, 5 nM.
On to `CC(C)C(C(=O)NO)C(=O)NCC(=O)O` (stereo not given), for which the IC50 in experiment [1] came out at 6.8 nM; against Neprilysin [2], 3 nM; on Neprilysin [3], 8 nM.
As to `CC(C)C(CC(=O)NO)C(=O)NC(CC(N)=O)C(=O)O` (stereo not given), the figures for the IC50 (in experiment [1]; at Neprilysin [2]; against Neprilysin [3]) were 150 nM, 170 nM and 750 nM, respectively.
Regarding `CC(C)CC(C(=O)NOCc1ccccc1)C(=O)NC(Cc1c[nH]c2ccccc12)C(N)=O` (stereo not given), the IC50 in experiment [1] stood at 10000 nM.
Consider `CC(C)C(CC(=O)NO)C(=O)NC(Cc1c[nH]c2ccccc12)C(=O)O` (stereo not given), for which the IC50 was 17 nM and 40 nM in experiment [1]; 5 nM and 18 nM on Neprilysin [2]; 30 nM and 40 nM against Neprilysin [3]; 2000 nM at Thermolysin.
In the case of `CC(C)C(CC(=O)NO)C(=O)NC(CC(N)=O)C(N)=O` (stereo not given), in experiment [1], the IC50 is 3000 nM.
In the case of `CC(C)C(CC(=O)NO)C(=O)NCCC(=O)O` (stereo not given), the IC50 in experiment [1] worked out at 190 nM; against Neprilysin [2] it was 30 nM; on Neprilysin [3] it was 270 nM.
Consider `CC(C)C[C@H](NC(=O)[C@@H]1CCCN1C(=O)OCc1ccccc1)C(=O)NCC(=O)NO` (Cbz-Pro-Leu-Gly-{NHOH}), for which the IC50 was 33000 nM in experiment [1] and 2300 nM against Neprilysin [3].
`CCCCC[C@H](CC(=O)NO)C(=O)N[C@H](C(=O)N1CCC[C@H]1CO)C(C)C` [ACTINONIN]: the IC50 in experiment [1] is 4000 nM; on Neprilysin [3], 8200 nM.
For `C[C@H](NC(=O)[C@@H](CC(=O)NO)Cc1ccccc1)C(=O)O` [KELATORPHAN], the IC50 in experiment [1] was found to be 8 nM; against Neprilysin [2], 1 nM; on Neprilysin [3] it was 8 nM; against Thermolysin, 3 nM.
As to `CC(C)C[C@H](NP(=O)(O)O[C@@H]1O[C@@H](C)[C@H](O)[C@@H](O)[C@H]1O)C(=O)N[C@@H](Cc1c[nH]c2ccccc12)C(=O)O` [PHOSPHORAMIDON], the IC50 is 6 nM against Neprilysin [2], 2 nM on Neprilysin [3] and 33 nM on Thermolysin.
In turn, `O=C(O)CNC(=O)C(CS)Cc1ccccc1` (stereo not given) [THIORPHAN] yielded an IC50 in experiment [1] of 8 nM.

These data come from ChEMBL document CHEMBL1128394, “Hydroxamic acids as potent inhibitors of endothelin-converting enzyme from human bronchiolar smooth muscle” (J Med Chem, 1995).
